Data on one compound can be found in ChEMBL document CHEMBL4334447, “Discovery of 4-Aminoquinoline-3-carboxamide Derivatives as Potent Reversible Bruton's Tyrosine Kinase Inhibitors for the Treatment of Rheumatoid Arthritis” (J Med Chem, 2019).

SMILES strings stand for the structures. pEC50, pIC50: −log10 of the molar value.

For series [1], the target named is T1, Tyrosine-protein kinase BTK (Homo sapiens, UniProt Q06187). The experiment in a line: Reversible inhibition of sodium orthovanadate-stimulated BTK autophosphorylation at Tyr223 residues in human Ramos cells preincubated for 2 hrs followed by sodium orthovanadate addition and measured after 15 mins by Western blot analysis. The class given is cell-based. In general terms: In western blotting, separated proteins are transferred to a membrane and probed.
T1 sequence (Q06187 whole entry): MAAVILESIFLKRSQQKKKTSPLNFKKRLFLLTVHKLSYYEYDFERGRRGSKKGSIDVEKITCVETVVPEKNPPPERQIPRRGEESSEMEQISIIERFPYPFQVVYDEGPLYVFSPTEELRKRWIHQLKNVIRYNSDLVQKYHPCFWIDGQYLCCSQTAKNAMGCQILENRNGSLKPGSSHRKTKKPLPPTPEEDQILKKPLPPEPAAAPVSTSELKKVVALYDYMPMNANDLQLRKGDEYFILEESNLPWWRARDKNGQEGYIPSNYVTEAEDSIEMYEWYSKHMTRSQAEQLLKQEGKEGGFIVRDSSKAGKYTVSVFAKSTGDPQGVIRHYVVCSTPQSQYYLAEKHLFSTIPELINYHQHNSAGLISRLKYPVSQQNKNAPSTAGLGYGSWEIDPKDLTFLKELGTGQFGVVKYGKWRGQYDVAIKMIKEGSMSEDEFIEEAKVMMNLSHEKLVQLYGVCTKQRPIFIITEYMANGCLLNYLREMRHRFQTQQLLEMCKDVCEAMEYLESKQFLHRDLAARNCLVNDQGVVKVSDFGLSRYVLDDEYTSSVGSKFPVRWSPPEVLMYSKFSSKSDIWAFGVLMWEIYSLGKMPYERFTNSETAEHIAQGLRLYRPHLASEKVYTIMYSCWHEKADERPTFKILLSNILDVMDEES

Series [2] has as its target Proto-oncogene tyrosine-protein kinase Src (Homo sapiens, UniProt P12931). The experiment in a line: Inhibition of recombinant full-length human SRC using KVEKIGEGTYGVVYK as substrate measured after 40 mins in presence of [gamma33P]ATP by scintillation counting analysis. The method in brief:
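Started with Mg/ATP at room temperature; 40 min incubation. Stopped with 0.5% phosphoric acid, filtermat-spotted, washed, scintillation counted. Mean of ≥3 assays in triplicate.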

Series [3] has as its target Tyrosine-protein kinase Yes (Homo sapiens, UniProt P07947). The experiment in a line: Inhibition of human full-length recombinant YES using poly(Glu, Tyr) 4:1 as substrate measured after 40 mins in presence of [gamma-33P]-ATP by scintillation counting analysis. The method, boiled down: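 Started with Mg/ATP at room temperature; 40 min incubation. Stopped with 0.5% phosphoric acid, spotted onto Filtermat A, washed, scintillation counted. Mean of ≥3 assays in triplicate.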

Series [4] in a line: Stability in monkey plasma assessed as parent compound remaining at 1 uM measured after 2 hrs by LC-MS/MS analysis. The series is classed as ADME, cell-free, Macaca mulatta. The following applies: rhesus monkey, read-out: Stability. The method, boiled down: (§1)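 Compound at 1 µM initial concentration incubated 2 h at 37 °C in plasma. Quenched with 10 volumes of methanol containing internal standard, then centrifuged. Supernatant diluted with an equal volume of water and analysed by LC-MS/MS. Read-out is % parent remaining. Mean of three separate assays run in triplicate.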

Series [5] can be described thus: Stability in Sprague-Dawley rat plasma assessed as parent compound remaining at 1 uM measured after 2 hrs by LC-MS/MS analysis. The following applies: read-out: Stability. The class given is ADME, cell-free. The method in brief:
as §1

In series [6] the target is T2, Tyrosine-protein kinase ITK/TSK (Homo sapiens, UniProt Q08881).
T2 sequence (Q08881 whole entry): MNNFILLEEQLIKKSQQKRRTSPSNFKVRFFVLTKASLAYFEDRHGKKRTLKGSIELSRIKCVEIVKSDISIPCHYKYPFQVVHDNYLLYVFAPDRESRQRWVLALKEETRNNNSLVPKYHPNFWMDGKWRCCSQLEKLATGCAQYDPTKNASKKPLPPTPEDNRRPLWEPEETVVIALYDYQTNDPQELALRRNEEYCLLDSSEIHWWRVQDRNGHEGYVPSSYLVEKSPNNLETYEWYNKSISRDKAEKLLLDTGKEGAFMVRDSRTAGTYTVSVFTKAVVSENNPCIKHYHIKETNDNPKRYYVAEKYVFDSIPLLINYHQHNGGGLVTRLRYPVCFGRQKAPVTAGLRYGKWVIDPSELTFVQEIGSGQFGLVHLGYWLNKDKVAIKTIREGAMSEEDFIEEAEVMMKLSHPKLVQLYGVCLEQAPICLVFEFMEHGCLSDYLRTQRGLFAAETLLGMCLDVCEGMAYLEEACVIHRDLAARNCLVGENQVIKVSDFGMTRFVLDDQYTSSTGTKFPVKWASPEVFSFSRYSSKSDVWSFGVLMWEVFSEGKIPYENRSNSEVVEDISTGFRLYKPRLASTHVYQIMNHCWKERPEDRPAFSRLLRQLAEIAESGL
The experiment in a line: Inhibition of recombinant human ITK (352 to 617 residues) using myelin basic protein as substrate measured after 40 mins in presence of [gamma33P]ATP by scintillation counting analysis.

Series [7] is described as follows: Stability in Beagle dog plasma assessed as parent compound remaining at 1 uM measured after 2 hrs by LC-MS/MS analysis. The series is classed as ADME, cell-free, Canis lupus familiaris. The following applies: read-out: Stability. The method, boiled down:
as §1

Series [8] is described as follows: Inhibition of recombinant mouse full-length BLK V421E mutant using poly(Glu, Tyr) 4:1 as substrate measured after 40 mins in presence of [gamma33P]ATP by scintillation counting analysis. The method in brief: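 Radiometric assay with BLK in 50 mM Tris pH 7.5, 0.1 mM EGTA, 0.1 mM Na3VO4, 0.1% mercaptoethanol, 0.1 mg/mL poly(Glu,Tyr) 4:1, 10 mM Mg acetate and [γ-33P]-ATP. Started with Mg/ATP at room temperature; 40 min. Stopped with 0.5% phosphoric acid, filtermat-spotted, washed, scintillation counted. Mean of ≥3 assays in triplicate.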

For series [9], the target named is T1, Tyrosine-protein kinase BTK. Put plainly: Reversible inhibition of FAM-labeled peptide binding to full-length human N-terminal GST-tagged BTK (2 to 659 residues) expressed in baculovirus infected Sf21 insect cells at preincubated for 10 mins followed by FAM-labeled peptide addition and measured by off-chip mobility shift assay.
The species named for series [10] is Homo sapiens. The experiment in a line: Selectivity ratio of IC50 for recombinant full-length human SRC to IC50 for inhibition of FAM-labeled peptide binding to full-length human N-terminal GST-tagged BTK (2 to 659 residues) expressed in baculovirus infected Sf21 insect cells. The method, boiled down:
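Ratio of kinase IC50 to BTK IC50. BTK measured by off-chip mobility shift: compound preincubated 10 min with BTK in 50 mM HEPES pH 7.5, 0.01% Brij-35, then FAM-labelled peptide and ATP added, 28 °C. Stopped with EDTA buffer; percent conversion fitted for IC50. Each panel kinase assayed in triplicate.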

Series [11] can be described thus: Volume of distribution in Sprague-Dawley rat at 2 mg/kg, iv or 5 mg/kg, po by LC-MS/MS analysis. Particulars: in vivo. The class given is ADME, organism-based. The method in brief: (§2)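 Male Sprague-Dawley rats (187-205 g, n=6 per route). IV group: 2 mg/kg by tail vein in 10% DMSO/90% PEG400, fed animals. Oral group: 5 mg/kg as a 0.5% methylcellulose suspension, fasted animals. Jugular cannula blood taken pre-dose and from 0.033 h (iv only) to 24 h. Plasma stored at -20 °C and analysed by LC-MS/MS.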

For series [12], the species on record is Homo sapiens. Put plainly: Selectivity ratio of IC50 for recombinant mouse full-length BLK V421E mutant to IC50 for inhibition of FAM-labeled peptide binding to full-length human N-terminal GST-tagged BTK (2 to 659 residues) expressed in baculovirus infected Sf21 insect cells. The method in brief:
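Ratio is BLK IC50 divided by BTK IC50. BLK: radiometric, 50 mM Tris pH 7.5, 0.1 mM EGTA, 0.1 mM Na3VO4, 0.1% mercaptoethanol, 0.1 mg/mL poly(Glu,Tyr) 4:1, 10 mM Mg acetate, [γ-33P]ATP, 40 min room temperature, phosphoric acid stop, filter-bound scintillation counting. BTK: off-chip mobility shift with FAM-peptide. Triplicates, ≥3 assays.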

Series [13] can be described thus: Oral bioavailability in Sprague-Dawley rat at 5 mg/kg by LC-MS/MS analysis. The class given is ADME, organism-based. Particulars: in vivo. The method in brief:
as §2

The nature of series [14]: Toxicity in complete freund's adjuvant-induced DBA/1 mouse arthritis model assessed as effect on appetite at 10 mg/kg, po qd administered starting from 29 day post-CFA challenge and measured on day 29, 33, 36, 40 and 43. Particulars: in vivo, 696 h. The series is classed as organism-based. The method in brief: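 CIA in male DBA/1 mice: intradermal bovine type II collagen in CFA on day 0, collagen II in IFA boost on day 20. Randomized on day 29 and given oral doses once daily (n=6 per group) alongside vehicle and naive groups. Body weights recorded over the study days.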

The target of series [15] is Tyrosine-protein kinase BTK (Homo sapiens, UniProt Q06187, C481S). Put plainly: biochemical.
Tyrosine-protein kinase BTK (Homo sapiens, UniProt Q06187, C481S), sequence (Q06187 whole entry C481S): as the sequence (Q06187 whole entry) above, with C481S counted along it

Tyrosine-protein kinase Yes, sequence (P07947 whole entry): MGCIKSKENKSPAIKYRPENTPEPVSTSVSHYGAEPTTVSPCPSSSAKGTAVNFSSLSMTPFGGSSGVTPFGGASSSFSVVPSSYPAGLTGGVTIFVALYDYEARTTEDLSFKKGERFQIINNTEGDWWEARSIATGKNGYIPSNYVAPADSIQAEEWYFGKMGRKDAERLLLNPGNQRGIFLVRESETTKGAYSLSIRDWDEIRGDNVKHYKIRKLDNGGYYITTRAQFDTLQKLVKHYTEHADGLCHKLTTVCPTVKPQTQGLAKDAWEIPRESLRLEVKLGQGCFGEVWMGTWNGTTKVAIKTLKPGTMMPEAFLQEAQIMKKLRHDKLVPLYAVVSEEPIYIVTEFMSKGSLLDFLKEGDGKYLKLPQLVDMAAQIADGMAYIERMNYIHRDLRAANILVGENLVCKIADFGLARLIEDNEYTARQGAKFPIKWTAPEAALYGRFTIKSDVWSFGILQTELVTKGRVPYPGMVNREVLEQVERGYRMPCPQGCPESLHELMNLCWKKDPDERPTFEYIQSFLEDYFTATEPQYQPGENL
Proto-oncogene tyrosine-protein kinase Src, sequence (P12931 2-536 limits assumed): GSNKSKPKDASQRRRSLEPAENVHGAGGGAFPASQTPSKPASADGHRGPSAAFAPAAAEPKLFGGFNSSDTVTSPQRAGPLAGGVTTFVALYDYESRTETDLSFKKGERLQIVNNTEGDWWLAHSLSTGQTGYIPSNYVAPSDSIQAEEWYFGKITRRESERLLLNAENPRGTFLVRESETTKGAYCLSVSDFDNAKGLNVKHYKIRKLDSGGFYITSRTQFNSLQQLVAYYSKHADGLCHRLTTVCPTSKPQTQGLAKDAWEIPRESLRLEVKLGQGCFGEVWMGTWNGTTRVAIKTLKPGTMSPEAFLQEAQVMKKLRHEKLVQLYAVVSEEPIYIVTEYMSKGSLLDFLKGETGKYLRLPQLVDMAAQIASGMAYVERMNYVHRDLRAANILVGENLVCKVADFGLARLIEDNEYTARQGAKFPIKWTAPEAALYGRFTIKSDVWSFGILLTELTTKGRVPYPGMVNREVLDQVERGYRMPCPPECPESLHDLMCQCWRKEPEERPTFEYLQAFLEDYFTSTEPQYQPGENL

Take `COc1cc2cn[nH]c2cc1-c1ccc(F)c2c(N)c(C(N)=O)cnc12`: in [1], the pEC50 (commonly the EC50 on a negative log10 scale, so that one unit is a factor of ten) is 7.37. In addition, the pIC50 (usually the IC50 on a negative log10 scale, so that one unit is a factor of ten) was 6.04 in [2]; less than 5.00 in series [3]; 6.51 in series [6]; 6.82 in series [8]; 8.28 in series [9]; 7.41 in [15]. The results for the remaining at 2 h, 1 µM in series [4], in series [5] and in series [7] were 88%, 96% and 88%, respectively. For the same compound, the figures for the Ratio IC50 in [10] and in [12] were 170 and 28, respectively. Besides, the Vd in [11] was found to be 2.1 L/kg. In series [13], the bioavailability (in general, the share of a dose that reaches the circulation, judged against a reference dose that is usually intravenous) was 25%. The Activity result in series [14] is “Non-Toxic”.
